Data published in article PMC6923801 (Journal of medicinal chemistry, 2019).

Columns and labels:
[1] = test system: human GPCRome (318 GPCRs); assay: PRESTO-Tango GPCRome off-target agonist screen; assay type: cell-based; settings: 1 μM
Method in brief: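 HTLA cells were plated in DMEM + 2% dFBS overnight, then transfected overnight with receptor Tango constructs (15 ng/well) by in-plate PEI. Test compound was added without medium change and left overnight. Bright-Glo luminescence was read after 20 min at room temperature and expressed as fold of basal, using quadruplicate basal and sample wells. Controls were D2 with 100 nM quinpirole and untransfected cells.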

[2] = target: human GPR68 (Homo sapiens, UniProt Q15743); assay: GloSensor cAMP assay, proton-mediated Gs-cAMP production at human GPR68; assay type: cell-based; settings: for Log (α): affinity cooperativity; for Log (α) / Log (β): human GPR68, HEK293T, Gs-cAMP; for Log (α) / −Log (KB) / Log (αβ/KB) / Log (β): mean ± SEM; for −Log (KB): allosteric binding affinity from functional assay; for −Log (KB) / Log (αβ/KB) / Δ / fold increased allosteric activity (log(αβ/KB)) compared to 1: human GPR68; for Log (αβ/KB): allosteric index; for Δ: difference of Log(αβ/KB) from that of 1; for Log (β): efficacy cooperativity; for PAM activity at GPR68: inactive analogues
Chain of human GPR68 (Q15743 whole entry): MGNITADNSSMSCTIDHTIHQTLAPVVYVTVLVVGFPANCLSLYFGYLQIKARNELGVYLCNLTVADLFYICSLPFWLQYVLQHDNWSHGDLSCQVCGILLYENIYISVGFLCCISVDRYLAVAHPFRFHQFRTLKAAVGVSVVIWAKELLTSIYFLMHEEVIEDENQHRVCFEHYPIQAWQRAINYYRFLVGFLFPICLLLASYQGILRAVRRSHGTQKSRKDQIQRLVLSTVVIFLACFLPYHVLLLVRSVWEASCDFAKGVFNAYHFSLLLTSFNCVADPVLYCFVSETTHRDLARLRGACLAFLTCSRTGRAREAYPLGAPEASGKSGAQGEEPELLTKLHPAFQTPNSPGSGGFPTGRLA
Method in brief: (§1)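 HEK293T cells were transiently transfected with receptor and GloSensor cAMP plasmids, overnight (16–20 h). Cells were plated on poly-L-Lys in DMEM + 1% dFBS for 6–24 h, then loaded with 3.5 mM luciferin (HBSS, 20 mM TAPS, pH 8.40) for 1 h at 37 °C. Drug was applied in Ca/Mg-free HBSS pH buffers (MES 5.60–6.70, HEPES 6.80–8.20, TAPS 8.30–8.60) with 10 μM Ro 20-1724. Luminescence was read at 20–30 min.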

[3] = test system: 48 common GPCRs, ion channels, and transporters; assay: Radioligand binding panel of 48 common drug targets
Method in brief: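 Binding profiling was done by the NIMH PDSP. Targets were first tested at 10 μM in quadruplicate. pKi values were determined for targets with ≥50% inhibition, from at least three independent assays, each in triplicate.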

[4] = target: atypical chemokine receptor 3 (ACKR3) (Homo sapiens, UniProt P25106); assay: Tango arrestin recruitment concentration response, ACKR3; assay type: cell-based
Chain of atypical chemokine receptor 3 (ACKR3) (P25106 whole entry): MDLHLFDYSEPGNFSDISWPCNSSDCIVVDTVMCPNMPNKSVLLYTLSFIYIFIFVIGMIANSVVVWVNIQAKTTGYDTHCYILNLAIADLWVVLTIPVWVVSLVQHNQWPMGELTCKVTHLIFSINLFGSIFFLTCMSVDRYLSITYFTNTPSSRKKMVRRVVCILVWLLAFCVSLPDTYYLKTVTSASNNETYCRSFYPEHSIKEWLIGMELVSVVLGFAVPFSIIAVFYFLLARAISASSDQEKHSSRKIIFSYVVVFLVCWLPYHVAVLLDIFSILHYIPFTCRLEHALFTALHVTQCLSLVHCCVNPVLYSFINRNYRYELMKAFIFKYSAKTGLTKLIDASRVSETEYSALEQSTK
Method in brief: (§2)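 HTLA cells were transfected overnight with receptor DNA in DMEM + 10% FBS, then plated on poly-L-Lys in DMEM + 1% dFBS. Test compound was added 6 h later and incubated overnight (16–20 h). After removal of medium, Bright-Glo reagent was added and luminescence counted.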

[5] = target: 5-HT2B receptors (Homo sapiens, UniProt P41595); assay: Calcium release functional assay at 5-HT2B receptors; assay type: cell-based
Chain of 5-HT2B receptors (P41595 whole entry): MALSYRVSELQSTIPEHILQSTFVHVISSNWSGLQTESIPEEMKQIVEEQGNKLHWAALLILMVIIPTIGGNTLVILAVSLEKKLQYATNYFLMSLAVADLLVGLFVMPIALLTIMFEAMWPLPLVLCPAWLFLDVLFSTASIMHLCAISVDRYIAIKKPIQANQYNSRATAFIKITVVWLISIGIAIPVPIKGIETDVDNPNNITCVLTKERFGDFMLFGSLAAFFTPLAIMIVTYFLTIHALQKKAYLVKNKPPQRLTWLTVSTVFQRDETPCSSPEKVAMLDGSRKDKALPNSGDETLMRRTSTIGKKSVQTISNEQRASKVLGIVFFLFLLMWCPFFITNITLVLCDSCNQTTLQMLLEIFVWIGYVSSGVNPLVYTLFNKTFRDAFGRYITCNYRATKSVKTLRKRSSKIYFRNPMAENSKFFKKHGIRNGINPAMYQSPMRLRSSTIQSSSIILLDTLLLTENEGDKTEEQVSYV
Method in brief: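 HEK293 cells stably expressing 5-HT2B were plated in DMEM with 1% dFBS overnight (16–20 h). They were loaded with Fluo-4 Direct dye for 1 h at 37 °C in HBSS with 20 mM HEPES and 2.5 mM probenecid, pH 7.40. Drug dilutions contained 1 mg/mL BSA and 0.1 mg/mL ascorbic acid. Fluorescence was read 1/s for 2 min, with 10 s baseline. Read-out was peak fold of basal within the first minute.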

[6] = target: T1, GPR4 (Homo sapiens, UniProt P46093); assay: GloSensor cAMP assay at GPR4; assay type: cell-based; settings: proton concentration-response with increasing modulator
T1 sequence (P46093 whole entry): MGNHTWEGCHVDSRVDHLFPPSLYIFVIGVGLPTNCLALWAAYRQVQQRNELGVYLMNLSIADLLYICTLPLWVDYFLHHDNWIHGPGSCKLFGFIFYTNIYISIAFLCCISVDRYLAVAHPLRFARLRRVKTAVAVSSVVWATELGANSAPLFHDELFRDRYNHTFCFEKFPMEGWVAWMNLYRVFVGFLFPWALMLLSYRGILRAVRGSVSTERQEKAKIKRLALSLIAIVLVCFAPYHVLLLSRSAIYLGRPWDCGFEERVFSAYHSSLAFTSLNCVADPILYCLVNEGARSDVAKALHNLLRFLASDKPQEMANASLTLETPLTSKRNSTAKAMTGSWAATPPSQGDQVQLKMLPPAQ
Method in brief: as §1

[7] = target: T2, GPR65 (Homo sapiens, UniProt Q8IYL9); assay: GloSensor cAMP assay at GPR65; assay type: cell-based; settings: proton concentration-response with increasing modulator
T2 sequence (Q8IYL9 whole entry): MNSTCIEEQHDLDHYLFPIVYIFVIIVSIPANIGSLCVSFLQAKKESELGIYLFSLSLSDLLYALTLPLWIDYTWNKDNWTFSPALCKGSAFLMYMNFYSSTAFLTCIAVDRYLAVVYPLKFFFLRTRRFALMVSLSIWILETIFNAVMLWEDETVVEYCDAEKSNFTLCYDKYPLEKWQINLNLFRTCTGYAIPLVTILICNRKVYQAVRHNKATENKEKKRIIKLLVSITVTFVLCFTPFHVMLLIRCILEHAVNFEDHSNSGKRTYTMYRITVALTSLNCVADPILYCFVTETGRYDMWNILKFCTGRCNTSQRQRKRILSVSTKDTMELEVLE
Method in brief: as §1

[8] = target: mouse GPR68 (Mus musculus, UniProt Q8BFQ3); assay: GloSensor cAMP assay at mouse GPR68; assay type: cell-based; settings: for Δ: difference of Log(αβ/KB) at mouse GPR68 from the corresponding values at human GPR68
Chain of mouse GPR68 (Q8BFQ3 whole entry): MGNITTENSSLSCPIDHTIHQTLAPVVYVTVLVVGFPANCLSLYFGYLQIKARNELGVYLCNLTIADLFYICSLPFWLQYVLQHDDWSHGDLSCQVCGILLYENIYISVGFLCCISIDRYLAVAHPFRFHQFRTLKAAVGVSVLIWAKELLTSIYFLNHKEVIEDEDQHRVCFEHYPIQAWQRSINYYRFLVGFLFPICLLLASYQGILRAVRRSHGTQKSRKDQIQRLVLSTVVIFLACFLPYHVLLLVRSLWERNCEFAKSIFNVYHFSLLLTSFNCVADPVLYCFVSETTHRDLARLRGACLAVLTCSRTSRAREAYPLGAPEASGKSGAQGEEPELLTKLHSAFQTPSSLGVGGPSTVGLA
Method in brief: as §1

[9] = Mouse pharmacokinetic study; assay type: in vivo; settings: mice, single 25 mg/kg IP
Method in brief: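 Nine male Swiss Albino mice received one intraperitoneal dose of 25 mg/kg. Vehicle was 5% N-methyl-2-pyrrolidone, 5% Solutol HS-15 and 90% normal saline. Plasma and brain were sampled at 0.5, 1.0 and 2.0 h. Concentrations are averages of three mice per time point ± SEM.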

[10] = target: MT1 receptor (Homo sapiens, UniProt P48039); assay: Tango arrestin recruitment concentration response, MT1; assay type: cell-based
Chain of MT1 receptor (P48039 whole entry): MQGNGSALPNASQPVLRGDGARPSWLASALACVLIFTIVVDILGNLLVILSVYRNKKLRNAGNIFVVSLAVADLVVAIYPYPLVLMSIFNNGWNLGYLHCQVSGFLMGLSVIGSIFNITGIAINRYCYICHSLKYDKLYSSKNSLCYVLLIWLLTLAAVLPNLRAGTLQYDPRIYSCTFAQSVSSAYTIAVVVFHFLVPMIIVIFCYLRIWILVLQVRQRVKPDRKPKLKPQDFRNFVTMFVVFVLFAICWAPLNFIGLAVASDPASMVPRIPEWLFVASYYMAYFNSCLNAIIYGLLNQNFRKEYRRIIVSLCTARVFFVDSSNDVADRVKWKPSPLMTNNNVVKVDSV
Method in brief: as §2

[11] = target: T1, GPR4; settings: cited from earlier work
[12] = target: T2, GPR65; settings: cited from earlier work

Row | Log (α) [2] | −Log (KB) [2] | Log (αβ/KB) [2] | Δ [2] | Log (β) [2] | PAM activity at GPR68 [2] | binding affinity to common drug targets [3] | agonist type at ACKR3 [4] | agonist activity at 5-HT2B receptors [5] | Kb [2] | fold increased allosteric activity (log(αβ/KB)) compared to 1 [2] | Kb [8] | Δ [8] | Compound | off-target agonist activity at human GPCRome [1] | PAM activity at GPR4 [6] | PAM activity at GPR65 [7] | further results
1 | Inactive | Inactive | Inactive | Inactive | Inactive | do not show PAM activity | minimal binding affinities |  |  |  |  |  |  | CC(=O)c1cccc(-c2nc(N)nc(NCc3ccccc3)n2)c1 [Compound 21, 1-(3-(4-Amino-6-(benzylamino)-1,3,5-triazin-2-yl)phenyl)ethan-1-one] | no off-target agonist activity |  |  | 
2 | Inactive | Inactive | Inactive | Inactive | Inactive | do not show PAM activity | minimal binding affinities |  |  |  |  |  |  | CN(C)c1nc(NCc2ccccc2)nc(-c2ccccc2CO)n1 [Compound 7, (2-(4-(Benzylamino)-6-(dimethylamino)-1,3,5-triazin-2-yl)-phenyl)methanol] | no off-target agonist activity |  |  | 
3 |  |  |  | 0.95 |  |  |  | full agonist activities | no agonist activity | 7.24 µM | approximately 10 fold | 19.1 µM | −0.34 | Nc1nc(NCCc2ccccc2)nc(-c2cc(Cl)ccc2CO)n1 [Compound 77, (2-(4-Amino-6-(phenethylamino)-1,3,5-triazin-2-yl)-4-chlorophenyl)methanol] | agonist activity at an atypical chemokine receptor 3 (ACKR3) | no effect or weak activity only at high concentrations | no effect or weak activity only at high concentrations | 
4 |  |  |  | 1.52 |  |  |  |  | no agonist activity | 1.41 µM | 33 fold | 7.59 µM |  | Nc1nc(NCc2ccc(Oc3ccccc3)cc2)nc(-c2c(F)cccc2CO)n1 [Compound 71, (2-(4-Amino-6-((4-phenoxybenzyl)amino)-1,3,5-triazin-2-yl)-3-fluorophenyl)methanol] | agonist activity only at the MT1 and MT2 receptors | no PAM activity | weak potentiation of proton activity at GPR65 only at high concentrations | bioavailability [9]: bioavailable; blood-brain barrier penetration [9]: can readily cross the BBB; clinical signs [9]: no clinical signs observed; time high exposure levels in plasma and brain were maintained [9]: 2 h; agonist type at MT1 [10]: weak full agonist
5 |  |  |  | 1.07 |  |  |  | full agonist activities | no agonist activity | 4.47 µM | approximately 10 fold | 13.8 µM | −0.40 | Nc1nc(NCCCc2ccccc2)nc(-c2cc(Cl)ccc2CO)n1 [Compound 78, (2-(4-Amino-6-((3-phenylpropyl)amino)-1,3,5-triazin-2-yl)-4-chlorophenyl)methanol] | agonist activity at an atypical chemokine receptor 3 (ACKR3) | no effect or weak activity only at high concentrations | no effect or weak activity only at high concentrations | 
6 |  |  |  | 0.00 |  |  |  |  |  | 44.7 µM |  | 74.1 µM | −0.34 | Nc1nc(NCc2ccccc2)nc(-c2ccccc2CO)n1 [Compound 1] |  |  |  | activity at GPR4 [11]: no activity; activity at GPR65 [12]: no activity
